In ChEMBL document CHEMBL1139160 (Bioorg Med Chem Lett, 2007) one finds IC50 and inhibition in vivo data, which are given here for 14 compounds.

Chain of Dipeptidyl peptidase 4 (P14740 whole entry): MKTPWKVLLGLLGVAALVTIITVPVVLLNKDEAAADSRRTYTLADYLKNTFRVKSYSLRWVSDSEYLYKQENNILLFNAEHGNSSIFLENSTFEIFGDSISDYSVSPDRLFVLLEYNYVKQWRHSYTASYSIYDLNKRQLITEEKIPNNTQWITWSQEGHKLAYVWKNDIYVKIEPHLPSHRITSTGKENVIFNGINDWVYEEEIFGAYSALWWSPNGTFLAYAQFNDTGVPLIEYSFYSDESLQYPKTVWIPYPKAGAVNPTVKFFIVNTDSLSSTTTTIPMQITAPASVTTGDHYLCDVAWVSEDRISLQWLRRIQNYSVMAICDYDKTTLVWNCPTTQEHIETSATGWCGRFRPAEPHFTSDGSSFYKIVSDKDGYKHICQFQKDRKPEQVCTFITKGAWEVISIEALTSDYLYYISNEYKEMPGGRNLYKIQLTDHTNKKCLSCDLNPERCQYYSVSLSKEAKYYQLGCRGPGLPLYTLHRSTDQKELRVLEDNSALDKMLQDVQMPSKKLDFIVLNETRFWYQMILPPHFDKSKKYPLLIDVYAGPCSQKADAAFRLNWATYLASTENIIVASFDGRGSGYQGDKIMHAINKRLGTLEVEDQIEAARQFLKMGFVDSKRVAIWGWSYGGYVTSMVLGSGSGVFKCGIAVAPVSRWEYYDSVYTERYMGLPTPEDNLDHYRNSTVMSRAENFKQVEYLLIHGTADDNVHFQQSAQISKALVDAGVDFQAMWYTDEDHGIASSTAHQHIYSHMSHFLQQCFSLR

The first test concerns the target Dipeptidyl peptidase 4 (Rattus norvegicus, UniProt P14740). Description: Inhibition of DPP4 in rat plasma by fluorescence assay. In kind it is cell-free.
Details: not given
Usually IC50 stands for the midpoint of a concentration-inhibition curve. Low readings indicate greater potency, high ones weaker potency. In turn, `COc1ccc(N2CCN([C@@H]3CN[C@H](C(=O)N4CCSC4)C3)CC2)cc1` had an IC50 of 16.9 nM.

For the compound `O=C([C@@H]1C[C@H](N2CCN(c3ccc(Cl)cc3)CC2)CN1)N1CCSC1`, the IC50 was 10.3 nM.

`O=C([C@@H]1C[C@H](N2CCN(c3ccc(Br)cc3)CC2)CN1)N1CCSC1` had an IC50 of 9 nM.

Turning to `O=C([C@@H]1C[C@H](N2CCN(c3ccccc3)CC2)CN1)N1CCSC1`, 17.6 nM corresponded to half-maximal inhibition (IC50). Against the preceding compound, the IC50 is about 2-fold higher.

Turning to `O=C([C@@H]1C[C@H](N2CCN(c3ccc(C(F)(F)F)cc3)CC2)CN1)N1CCSC1`, the half-inhibitory concentration (IC50) is 7.2 nM.

Consider `N#Cc1ccc(N2CCN([C@@H]3CN[C@H](C(=O)N4CCSC4)C3)CC2)nc1`, for which the IC50 was 1.9 nM.

Consider `O=C([C@@H]1C[C@H](N2CCCCC2)CN1)N1CCSC1`, for which the IC50 was determined as 74.4 nM. Against the preceding compound, the IC50 is about 39-fold higher.

Regarding `O=C([C@@H]1C[C@H](N2CCN(c3cccc(Cl)c3)CC2)CN1)N1CCSC1`, half-maximal inhibition (IC50) was put at 7.2 nM.

`N#Cc1ccc(N2CCN([C@@H]3CN[C@H](C(=O)N4CCSC4)C3)CC2)cc1` gave an IC50 of 4.7 nM.

`O=C([C@@H]1C[C@H](N2CCN(c3ccc(F)cc3)CC2)CN1)N1CCSC1` showed an IC50 of 17.5 nM.

As to `N#Cc1ccnc(N2CCN([C@@H]3CN[C@H](C(=O)N4CCSC4)C3)CC2)c1`, the IC50 worked out at 1.4 nM.

The next test concerns Rattus norvegicus. Description: Inhibition of DPP4 in Wistar rat plasma at 10 umol/kg, po.
Details: not given
In kind it is functional. In short, it runs like this:
(§1)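 Male/female not stated; Wistar rats given single oral dose of 10 µmol/kg in 0.5% hydroxypropylmethyl-cellulose. Jugular vein blood (0.1 mL) taken pre-dose and 0.5, 1, 2, 3, 5, 7, 9 h; plasma diluted 10-fold in PBS with 0.003% Brij-35, DPP-IV activity read by Gly-Pro-MCA fluorescence (ex 360/em 465 nm); % change of baseline, means ± SEM, n = 3.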
Compound `N#Cc1ccc(N[C@@H]2CN[C@H](C(=O)N3CCSC3)C2)nc1` yielded an inhibition in vivo at 10 µmol/kg of 70%.

Another test relates to Rattus norvegicus. The experiment in a line: Inhibition of DPP4 in Wistar rat plasma at 10 umol/kg, po within 30 mins. In kind it is functional. Particulars: 0.5 h. In short, it runs like this:
as §1
Compound `N#Cc1ccc(N2CCN([C@@H]3CN[C@H](C(=O)N4CCSC4)C3)CC2)cc1C#N` returned an inhibition in vivo at 10 µmol/kg of 95%.

In the case of `O=C([C@@H]1C[C@H](N2CCN(c3ccc([N+](=O)[O-])cn3)CC2)CN1)N1CCSC1`, the inhibition in vivo at 10 µmol/kg came to 95%.

In the next test the test system is Rattus norvegicus. Description: Inhibition of DPP4 in Wistar rat plasma at 10 umol/kg, po after 9 hrs. Particulars: read-out: Inhibition. It counts as functional. In short, it runs like this: as §1
Consider `N#Cc1ccc(N2CCN([C@@H]3CN[C@H](C(=O)N4CCSC4)C3)CC2)cc1C#N`, for which the inhibition in vivo at 10 µmol/kg was more than 60%.

`O=C([C@@H]1C[C@H](N2CCN(c3ccc([N+](=O)[O-])cn3)CC2)CN1)N1CCSC1`: the inhibition in vivo at 10 µmol/kg was more than 60%.
